# Assay results published in publication PMC3774598 (Biochemistry, 2013).
# Assays:
# saFabI [1] = molecular target: T1, saFabI (Staphylococcus aureus, UniProt Q6GI75); assay: Forward progress curve kinetics of saFabI inhibition; format: biochemical; conditions: for tR: residence time tR = 1/k-1, k-1 from progress curves (b); for slow-binding inhibition of saFabI: curvature of progress curves; for potency estimated from few doses: read-out: Ki
# T1 sequence (Q6GI75 1-256): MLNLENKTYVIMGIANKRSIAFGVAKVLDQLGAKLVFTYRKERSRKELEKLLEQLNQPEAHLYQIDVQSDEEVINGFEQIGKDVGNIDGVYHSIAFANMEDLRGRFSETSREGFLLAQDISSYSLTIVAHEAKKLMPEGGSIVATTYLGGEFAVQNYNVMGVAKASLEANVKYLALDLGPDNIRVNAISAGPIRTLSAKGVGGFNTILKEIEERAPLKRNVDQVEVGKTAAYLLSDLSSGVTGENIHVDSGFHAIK
# saFabI R40Q/K41N/S44L = saFabI R40Q/K41N/S44L (Staphylococcus aureus, UniProt Q6GI75, K41N/R40Q/S44L); assay: 32P-NAD+ dissociation kinetics; format: binding; conditions: for k-1: footnote d: 32P-NAD-based dissociation curve fitted to Eq 5; for tR: residence time tR = 1/k-1, k-1 from 32P-NAD dissociation (d)
# saFabI [2] = molecular target: T1, saFabI; assay: Jump dilution assay; format: biochemical; conditions: for recovery of enzyme activity after dilution: 1:200 dilution after overnight preincubation with NADP+; for k-1: footnote c: jump dilution curve fitted to Eq 1; for tR: residence time tR = 1/k-1, k-1 from jump dilution (c)
# Outline: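 Enzyme expressed in E. coli BL21(DE3) and purified by Ni2+ affinity and size exclusion. 10 μM enzyme was preincubated overnight at room temperature with 15 μM inhibitor and 500 μM NADP+. NADPH oxidation was read at 340 nm, 20 °C, and fitted to the Morrison–Walsh integrated equation.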
Structure (SMILES),tR (saFabI [1]),k-1 (saFabI R40Q/K41N/S44L),tR (saFabI R40Q/K41N/S44L),further results
CCc1ccc(Oc2ccccc2)c(O)c1 [PT01],63.8 ^b min,0.72 ± 0.08 ^d hr^-1,83.3 ^d min,
CCCc1ccc(Oc2ccccc2)c(O)c1 [PT02],60.9 ^b min,0.57 ± 0.09 ^d hr^-1,105.3 ^d min,
CCCCCc1ccc(Oc2ccccc2)c(O)c1 [PT03],300.0 ^b min,0.32 ± 0.17 ^d hr^-1,187.5 ^d min,
"CCCCCCc1ccc(Oc2ccccc2)c(O)c1 [PT04, 5-hexyl-2-phenoxyphenol]",,0.13 ± 0.04 ^d hr^-1,461.5 ^d min,
Oc1ccccc1Oc1ccccc1 [PT51],≤ 1 min,,,slow-binding inhibition of saFabI (saFabI [1]; in words): slow-binding inhibition could not be observed
Oc1cc(Cl)ccc1Oc1ccccc1 [PT52],35.3 ^b min,2.13 ± 0.41 ^d hr^-1,28.2 ^d min,recovery of enzyme activity after dilution (saFabI [2]): full recovery of enzyme activity; k-1 (saFabI [2]): 2.33 ± 0.03 ^c hr^-1; tR (saFabI [2]): 25.8 ^c min
"Cc1ccc(Oc2ccccc2)c(O)c1 [PT53, 5-Methyl-2-phenoxyphenol]",17.3 ^b min,,,potency estimated from few doses (saFabI [1]): 0.38 ± 0.03 nM; k-1 (saFabI [2]): 4.53 ± 0.08 ^c hr^-1; tR (saFabI [2]): 13.2 ^c min
CCCCCCc1ccc(Oc2ccccc2C)c(O)c1 [PT70],,,,"change of affinity by the 2′-substituent (saFabI [1]; B-ring ortho position SAR, in words, PT70 data not shown): increased affinity"
O=[N+]([O-])c1ccc(Oc2ccccc2)c(O)c1 [PT104],6.6 ^b min,,,slow-binding inhibition of saFabI (saFabI [1]; in words): clear slow-binding inhibition; potency estimated from few doses (saFabI [1]): 1.49 ± 0.27 nM
N#Cc1ccccc1Oc1ccc(Br)cc1O [PT443],210.9 ^b min,,,
N#Cc1ccccc1Oc1ccc(Cl)cc1O [PT447],136.4 ^b min,0.47 ± 0.08 ^d hr^-1,127.7 ^d min,recovery of enzyme activity after dilution (saFabI [2]): partially recovered
